Active and inactive are the calls of the source. The rule behind the calls is not given here.
Columns and labels:
[1] = target: Receptor tyrosine-protein kinase erbB-2 (Homo sapiens, UniProt P04626); assay: Inhibition of ERBB2 (unknown origin)
Summary of the method: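 Part of a 141-protein-kinase selectivity panel run either in house or by an outside contract lab. IC50 is reported as the average of at least two determinations.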

[2] = tested on: Mus musculus; assay: In vivo inhibition of mTOR1-mediated phosphorylation of p70S6K at […] in human PC3 cells xenografted into athymic nude mouse at 100 mg/kg, po after 8 hrs by Western blotting analysis relative to control; assay type: functional; settings: PC-3, 8 h
Summary of the method: (§1)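 PC-3 cells (3 × 10⁶, passages 10–14, in ice-cold HBSS) were implanted sc in 5–8 week old male nude mice. Tumors of 200–500 mg received a single oral 100 mg/kg dose. Plasma and tumor were collected at 1, 4, 8, 16, 24 and 32 h and homogenized in buffer. Lysates were pooled per group (n = 5), and phospho-proteins were measured by Western blot normalized to α-tubulin.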

[3] = Cmax in cynomolgus monkey at 3 mg/kg, iv; assay type: ADME, organism-based, Macaca fascicularis; set-up: dose 3 mg/kg, route intravenous; settings: in vivo
Summary of the method: (§2)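 Single-dose PK: female athymic nude mice (10 mg/kg), female CD rats and male beagle dogs (3 mg/kg), male cynomolgus monkeys (3 mg/kg), given iv and by oral gavage. Solution in EPW (5% ethanol/45% PEG400/water), with 1:2 HCl (m/m) for mouse, rat and dog and 1:1.5 HCl (m/m) for monkey. Plasma levels followed over 24 h.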

[4] = tested on: Mus musculus; assay: In vivo inhibition of mTORC1-mediated phosphorylation of pS6 at (serine 240/244) in human PC3 cells xenografted into athymic nude mouse at 100 mg/kg, po after 32 hrs by Western blotting analysis relative to control; assay type: functional; settings: PC-3, 32 h
Summary of the method: (§3)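 PC-3 cells grown in DMEM with 20% FBS were implanted subcutaneously at 3 × 10^6 cells in ice-cold HBSS into the hindflank of 5−8 week old male nude mice. At tumor size 200−500 mg, mice received a single oral dose of 100 mg/kg. Plasma and tumors were collected at 1, 4, 8, 16, 24 and 32 h. Tumor lysates from each group (n = 5) were pooled. Phospho-proteins were quantified by Western blot and normalized to α-tubulin.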

[5] = tested on: Mus musculus; assay: Toxicity in athymic nude mouse assessed as body weight gain at 50 mg/kg, po relative to control; assay type: organism-based; set-up: dose 50 mg/kg, route oral; settings: in vivo
[6] = target: Serine/threonine-protein kinase mTOR (Rattus norvegicus) (UniProt P42346); assay: Reversible inhibition of mTOR (unknown origin) assessed as enzyme recovery measured after dilution in presence of ATP relative to untreated control; settings: Homo sapiens
[7] = target: Cell division cycle 7-related protein kinase (Homo sapiens, UniProt O00311); assay: Inhibition of CDC7 (unknown origin)
[8] = tested on: Mus musculus; assay: In vivo inhibition of mTORC2-mediated phosphorylation of AKT at serine 473 in human PC3 cells xenografted into athymic nude mouse at 100 mg/kg, po after 4 hrs by Western blotting analysis relative to control; assay type: functional; settings: PC-3, 4 h; summary of the method: as §3
[9] = tested on: Mus musculus; assay: In vivo inhibition of mTORC1-mediated phosphorylation of p70S6K at […] in human MCF7 cells xenografted into athymic nude mouse at 100 mg/kg, po after 16 hrs by Western blotting analysis relative to control; assay type: functional; settings: MCF7, 16 h
Summary of the method: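 MCF-7 cells (DMEM, 10% FBS) were implanted subcutaneously at 5 × 10^6 cells in 50% cold HBSS/50% growth-factor-reduced matrigel into the hindflank of 5−8 week old female nude mice. At tumor size 40−150 mg, mice received a single oral dose of 100 mg/kg. Tumor lysates were pooled per group. Phospho-AKT (S473, T308), p70S6K (T389), S6 (S240/244) and 4E-BP1 (T37/46) were measured by Western blot normalized to α-tubulin.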

[10] = Cmax in athymic nude mouse at 10 mg/kg, iv; assay type: ADME, organism-based; set-up: dose 10 mg/kg, route intravenous; settings: in vivo; summary of the method: as §2
[11] = AUC (0 to infinity) in athymic nude mouse at 10 mg/kg, iv; assay type: ADME, organism-based; set-up: time infinity, dose 10 mg/kg, route intravenous; settings: plasma; summary of the method: as §2
[12] = target: Cytochrome P450 2C9 (Homo sapiens, UniProt P11712); assay: Inhibition of CYP2C9 (unknown origin); assay type: ADME
[13] = AUC (0 to infinity) in cynomolgus monkey at 3 mg/kg, iv; assay type: ADME, organism-based, Macaca fascicularis; set-up: time infinity, dose 3 mg/kg, route intravenous; settings: plasma; summary of the method: as §2
[14] = tested on: Mus musculus; assay: In vivo inhibition of mTORC2-mediated phosphorylation of AKT at […] in human MCF7 cells xenografted into athymic nude mouse at 100 mg/kg, po after 4 hrs by Western blotting analysis relative to control; assay type: functional; settings: MCF7, 4 h
Summary of the method: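 Human MCF-7 cells were implanted subcutaneously into the hindflank of female nude mice aged 5−8 weeks, at 5 × 10^6 cells in 50% cold HBSS/50% growth-factor-reduced matrigel. At a tumor size of 40−150 mg, mice got one oral dose. Tumor lysates were pooled per group. Phospho-AKT (T308) was read by Western blot and normalized to α-tubulin.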

[15] = tested on: Mus musculus; assay: In vivo inhibition of mTORC1-mediated phosphorylation of pS6 at (serine 240/244) in human PC3 cells xenografted into athymic nude mouse at 100 mg/kg, po after 24 hrs by Western blotting analysis relative to control; assay type: functional; settings: PC-3, 24 h; summary of the method: as §3
[16] = Drug uptake in tumor of athymic mouse xenografted with human PC3 cells at 100 mg/kg, po after 1 hr; assay type: ADME, organism-based, Neoplasm, PC-3; set-up: dose 100 mg/kg, route oral; settings: read-out: Drug uptake; summary of the method: as §1
[17] = tested on: Mus musculus; assay: Toxicity in athymic nude mouse assessed as body weight loss at 100 mg/kg, po relative to control; assay type: organism-based; set-up: dose 100 mg/kg, route oral; settings: in vivo
[18] = Cmax in cynomolgus monkey at 3 mg/kg, po; assay type: ADME, organism-based, Macaca fascicularis; set-up: dose 3 mg/kg, route oral; settings: in vivo; summary of the method: as §2

Cell division cycle 7-related protein kinase, sequence (O00311 whole entry): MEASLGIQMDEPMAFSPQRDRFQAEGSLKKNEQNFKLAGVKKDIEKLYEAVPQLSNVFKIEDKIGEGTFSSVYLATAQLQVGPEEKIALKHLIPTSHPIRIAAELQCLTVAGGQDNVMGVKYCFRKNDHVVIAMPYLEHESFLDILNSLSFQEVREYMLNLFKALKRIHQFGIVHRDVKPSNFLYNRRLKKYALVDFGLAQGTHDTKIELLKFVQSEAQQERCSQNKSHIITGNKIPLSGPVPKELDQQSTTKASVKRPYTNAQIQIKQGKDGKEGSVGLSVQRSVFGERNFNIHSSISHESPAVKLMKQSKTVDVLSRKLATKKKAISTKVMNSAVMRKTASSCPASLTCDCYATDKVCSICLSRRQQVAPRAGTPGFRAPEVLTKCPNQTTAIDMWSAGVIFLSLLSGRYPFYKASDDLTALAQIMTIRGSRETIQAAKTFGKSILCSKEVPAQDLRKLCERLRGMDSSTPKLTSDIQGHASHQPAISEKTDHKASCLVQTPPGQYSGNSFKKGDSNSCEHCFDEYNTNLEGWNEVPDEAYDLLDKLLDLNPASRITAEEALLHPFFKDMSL
Cytochrome P450 2C9, sequence (P11712 whole entry): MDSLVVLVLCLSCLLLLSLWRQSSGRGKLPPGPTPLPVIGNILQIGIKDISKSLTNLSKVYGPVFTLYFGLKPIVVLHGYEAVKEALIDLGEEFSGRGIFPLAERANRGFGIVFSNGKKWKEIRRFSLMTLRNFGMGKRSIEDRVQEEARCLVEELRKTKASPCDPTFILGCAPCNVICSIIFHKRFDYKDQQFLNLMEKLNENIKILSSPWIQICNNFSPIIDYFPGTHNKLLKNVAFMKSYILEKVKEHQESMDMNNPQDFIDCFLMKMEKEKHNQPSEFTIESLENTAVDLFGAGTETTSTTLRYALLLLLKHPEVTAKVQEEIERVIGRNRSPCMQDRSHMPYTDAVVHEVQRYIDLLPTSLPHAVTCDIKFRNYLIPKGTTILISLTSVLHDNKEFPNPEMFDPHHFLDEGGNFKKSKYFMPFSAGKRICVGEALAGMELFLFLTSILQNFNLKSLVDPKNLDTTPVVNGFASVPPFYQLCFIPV
Receptor tyrosine-protein kinase erbB-2, sequence (P04626 whole entry): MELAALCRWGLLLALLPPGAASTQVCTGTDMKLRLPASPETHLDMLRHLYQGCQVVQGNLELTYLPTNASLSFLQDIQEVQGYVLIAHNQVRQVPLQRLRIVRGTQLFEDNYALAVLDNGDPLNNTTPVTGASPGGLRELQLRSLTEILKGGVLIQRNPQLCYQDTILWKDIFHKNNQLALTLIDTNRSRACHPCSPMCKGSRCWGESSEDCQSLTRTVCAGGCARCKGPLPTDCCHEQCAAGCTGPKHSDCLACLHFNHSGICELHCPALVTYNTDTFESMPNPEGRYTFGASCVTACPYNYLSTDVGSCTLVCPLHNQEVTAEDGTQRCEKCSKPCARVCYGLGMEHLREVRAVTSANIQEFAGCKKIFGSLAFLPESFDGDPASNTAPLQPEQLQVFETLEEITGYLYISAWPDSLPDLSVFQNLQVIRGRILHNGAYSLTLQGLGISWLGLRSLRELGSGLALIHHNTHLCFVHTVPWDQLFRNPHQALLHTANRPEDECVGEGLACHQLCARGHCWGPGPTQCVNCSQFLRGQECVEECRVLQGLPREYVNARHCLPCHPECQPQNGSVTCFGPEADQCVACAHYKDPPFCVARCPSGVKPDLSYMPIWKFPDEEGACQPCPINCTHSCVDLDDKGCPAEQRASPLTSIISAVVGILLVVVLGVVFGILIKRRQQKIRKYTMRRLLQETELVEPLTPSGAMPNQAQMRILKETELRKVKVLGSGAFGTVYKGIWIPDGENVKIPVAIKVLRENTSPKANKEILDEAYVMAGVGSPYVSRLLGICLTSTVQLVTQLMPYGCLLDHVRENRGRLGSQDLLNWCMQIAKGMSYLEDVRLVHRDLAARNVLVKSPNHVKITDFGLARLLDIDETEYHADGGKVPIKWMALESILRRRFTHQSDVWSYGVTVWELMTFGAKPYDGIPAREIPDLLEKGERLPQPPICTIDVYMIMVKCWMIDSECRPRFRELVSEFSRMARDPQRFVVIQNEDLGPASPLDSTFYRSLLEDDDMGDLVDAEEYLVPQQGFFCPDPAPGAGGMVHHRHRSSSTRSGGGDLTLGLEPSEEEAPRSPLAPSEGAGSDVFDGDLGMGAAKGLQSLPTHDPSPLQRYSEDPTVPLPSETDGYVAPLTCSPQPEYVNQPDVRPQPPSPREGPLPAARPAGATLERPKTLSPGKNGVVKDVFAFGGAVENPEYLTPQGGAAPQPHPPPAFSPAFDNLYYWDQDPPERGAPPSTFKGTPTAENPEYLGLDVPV

Cc1c(C(=O)N2CCOc3ccc(-c4ccc(N)nc4)cc3C2)ccc(S(C)(=O)=O)c1F
IC50 [1]: > 3.5 µM
inhibition in vivo at 100 mg/kg [2]: 92%
Cmax [3]: 0.95 µM
inhibition in vivo at 100 mg/kg [4]: -20%
Activity [5]: 2.2%
inhibition [6]: inactive
IC50 [7]: > 3.5 µM
inhibition in vivo at 100 mg/kg [8]: 81%
inhibition in vivo at 100 mg/kg [9]: 41%
Cmax [10]: 9.14 µM
AUC(0-inf) [11]: 8 µM·h
INH [12]: 10.6 µM
AUC(0-inf) [13]: 1.31 µM·h
inhibition in vivo at 100 mg/kg [14]: 13%
inhibition in vivo at 100 mg/kg [15]: 8%
concentration at 1 h [16]: 28.8 µM
Activity [17]: 2.8%
Cmax [18]: 0.25 µM

Source: ChEMBL document CHEMBL2331117 (J Med Chem, 2013)
